Assay results published in ChEMBL document CHEMBL1134593, “Acyclic and cyclopropyl analogues of adenosine bisphosphate antagonists of the P2Y1 receptor: structure-activity relationships and receptor docking” (J Med Chem, 2001).

What was measured:
[1] = molecular target: P2Y purinoceptor 1 (Meleagris gallopavo) (UniProt P49652); assay: In vitro antagonist activity against turkey P2Y1 receptor, expressed as percent of maximal inhibition at 100 uM; format: functional; parameters: scale not given: the % may be the effect or the level left
[2] = molecular target: P2Y purinoceptor 1 (Meleagris gallopavo, UniProt P49652); assay: Inhibitory concentration against P2Y1 receptor in turkey erythrocyte membranes; format: cell membranes
Procedure, shortened: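 Turkey erythrocytes labeled 18–24 h at 37 °C with 2-[3H]myo-inositol in inositol-free DMEM, then lysed hypotonically (5 mM sodium phosphate pH 7.4, 5 mM MgCl2, 1 mM EGTA) to give ghosts. Phospholipase C assayed in Hepes pH 7.0 buffer with 1 μM GTPγS, antagonist and 30 nM 2-MeSADP, 5 min at 30 °C. Total [3H]inositol phosphates quantified by anion exchange.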

Sequence of P2Y purinoceptor 1 (P49652 whole entry): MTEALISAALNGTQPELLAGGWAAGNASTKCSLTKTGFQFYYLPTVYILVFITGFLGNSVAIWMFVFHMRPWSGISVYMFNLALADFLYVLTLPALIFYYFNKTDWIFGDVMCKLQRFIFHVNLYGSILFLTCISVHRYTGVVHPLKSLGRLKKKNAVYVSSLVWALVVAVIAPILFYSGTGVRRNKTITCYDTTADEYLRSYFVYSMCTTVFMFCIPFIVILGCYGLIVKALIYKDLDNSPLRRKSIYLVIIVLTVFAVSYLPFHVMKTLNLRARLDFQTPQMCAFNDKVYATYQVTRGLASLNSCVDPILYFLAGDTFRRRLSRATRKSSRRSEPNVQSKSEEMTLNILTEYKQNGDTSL
Sequence of P2Y purinoceptor 1 (Meleagris gallopavo) (P49652 whole entry): as above

SMILES | Activity [1] [%] | IC50 [2] [nM]
CNc1nc(Cl)nc2c1ncn2C[C@@H]1[C@H](COP(=O)(O)O)[C@@H]1COP(=O)(O)O | 100 | 2170
CNc1nc(Cl)nc2c1ncn2CC(COC(C)=O)COP(=O)(O)O (stereo unspecified) | 65 | 37600
CNc1nc(Cl)nc2c1ncn2C1CC1(COP(=O)(O)O)COP(=O)(O)O (stereo unspecified) | 100 | 2360
CNc1nc(Cl)nc2c1ncn2CC1CC1(COP(=O)(O)O)COP(=O)(O)O (stereo unspecified) | 100 | 1900
CNc1nc(Cl)nc2c1ncn2C[C@H]1[C@H](COP(=O)(O)O)[C@@H]1COP(=O)(O)O | 100 | 1740
CNc1nc(Cl)nc2c1ncn2CC1[C@H](COP(=O)(O)O)[C@H]1COP(=O)(O)O (stereo partly specified) | 100 | 2700
CNc1nc(Cl)nc2c1ncn2CC(COP(=O)(O)O)COP(=O)(OC)OC (stereo unspecified) | 78 | 31000
CNc1ncnc2c1ncn2CC(COP(=O)(O)O)COP(=O)(O)O | 100 | 1090

Further lines, results first:

Activity [1] [%] | IC50 [2] [nM] | SMILES
68 | 22600 | CNc1nc(Cl)nc2c1ncn2CC(CO)COP(=O)(O)O (stereo unspecified)
100 | 7860 | CNc1nc(Cl)nc2c1ncn2C[C@H](COP(=O)(O)O)OP(=O)(O)O
99 | 840 | CNc1nc(Cl)nc2c1ncn2CCC(COP(=O)(O)O)COP(=O)(O)O
100 | 4560 | CNc1nc(Cl)nc2c1ncn2C(COP(=O)(O)O)COP(=O)(O)O
100 | 230 | CNc1nc(Cl)nc2c1ncn2CC(COP(=O)(O)O)COP(=O)(O)OP(=O)(O)O (stereo unspecified)
100 | 1470 | CNc1nc(Cl)nc2c1ncn2C[C@@H](COP(=O)(O)O)OP(=O)(O)O
100 | 1600 | CNc1ncnc2c1ncn2CCC(COP(=O)(O)O)COP(=O)(O)O
100 | 2040 | CNc1nc(Cl)nc2c1ncn2CC(CCOP(=O)(O)O)CCOP(=O)(O)O
100 | 2100 | CNc1nc(Cl)nc2c1ncn2CC=C(COP(=O)(O)O)COP(=O)(O)O
100 | 480 | CNc1nc(Cl)nc2c1ncn2CC(COP(=O)(O)O)COP(=O)(O)O
